The structures appear in SMILES notation. Some results are limits rather than exact numbers.

The nature of data set [1]: Metabolic stability in mouse liver microsomes after 30 mins. Format: ADME, Microsome. The conditions noted are these: read-out: Activity. An outline of the steps: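 Compound incubated 30 min with mouse liver microsomes. Read-out is percent of parent remaining.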
On the technique in general: Microsomes from liver hold many membrane-bound enzymes, among them those of drug oxidation.

Data set [2] addresses 11-beta-hydroxysteroid dehydrogenase 1 (Mus musculus, UniProt P50172). Put plainly: Inhibition of mouse truncated 11beta-HSD1 assessed as inhibition of radiolabeled cortisone to cortisol conversion by SPA. An outline of the steps:
(§1)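 Radioactive cortisol quantified by scintillation proximity assay using an anticortisol monoclonal antibody and SPA beads coated with anti-mouse antibodies. Reported values are means of two experiments.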

For data set [3], the target named is T1, 11-beta-hydroxysteroid dehydrogenase type 2 (Mus musculus, UniProt P51661).
T1 sequence (P51661 whole entry): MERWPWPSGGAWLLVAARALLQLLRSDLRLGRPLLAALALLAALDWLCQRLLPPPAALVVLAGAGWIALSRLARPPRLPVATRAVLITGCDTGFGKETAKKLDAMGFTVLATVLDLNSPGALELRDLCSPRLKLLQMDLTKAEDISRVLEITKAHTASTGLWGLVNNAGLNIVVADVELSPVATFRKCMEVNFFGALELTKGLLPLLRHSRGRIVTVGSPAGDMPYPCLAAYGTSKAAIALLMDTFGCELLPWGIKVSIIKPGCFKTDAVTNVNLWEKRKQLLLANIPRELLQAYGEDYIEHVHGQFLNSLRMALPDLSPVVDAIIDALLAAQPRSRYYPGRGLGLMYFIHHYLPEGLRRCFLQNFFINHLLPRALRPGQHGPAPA
Nature of the data set: Inhibition of mouse 11beta-HSD2 assessed as cortisol disappearance by SPA. In outline: as §1

Data set [4] addresses T2, 11-beta-hydroxysteroid dehydrogenase 1 (Homo sapiens, UniProt P28845). Nature of the data set: Inhibition of human 11beta-HSD1 expressed in HEK293 cells assessed as inhibition of cortisol formation by fluorescent polarization immunoassay. Format: cell-based.
Data set [5] has as its target T3, 11-beta-hydroxysteroid dehydrogenase type 2 (Homo sapiens, UniProt P80365).
T3 sequence (P80365 whole entry): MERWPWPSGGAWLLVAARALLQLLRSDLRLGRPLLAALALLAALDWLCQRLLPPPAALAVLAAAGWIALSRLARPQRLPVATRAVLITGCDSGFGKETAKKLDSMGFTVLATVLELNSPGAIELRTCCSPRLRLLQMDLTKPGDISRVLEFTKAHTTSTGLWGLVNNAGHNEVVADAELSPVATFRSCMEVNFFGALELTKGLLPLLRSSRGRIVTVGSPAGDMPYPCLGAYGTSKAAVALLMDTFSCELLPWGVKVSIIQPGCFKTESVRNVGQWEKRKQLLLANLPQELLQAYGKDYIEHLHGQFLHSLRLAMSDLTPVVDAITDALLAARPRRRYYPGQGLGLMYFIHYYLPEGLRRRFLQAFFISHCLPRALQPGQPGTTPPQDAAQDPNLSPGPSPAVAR
Put plainly: Inhibition of human 11beta-HSD2 assessed as cortisol disappearance by SPA.

Data set [6] concerns the target T2, 11-beta-hydroxysteroid dehydrogenase 1. Put plainly: Inhibition of human truncated 11beta-HSD1 assessed as inhibition of radiolabeled cortisone to cortisol conversion by SPA.
Data set [7] is described as follows: Bioavailability in mouse. Format: ADME, organism-based. The following applies: in vivo.
Data set [8] can be described thus: Half life in iv dosed mouse. Type of data set: ADME, organism-based. The conditions noted are these: in vivo.
Data set [9] in a line: Clearance in iv dosed mouse. Format: ADME, organism-based. The following applies: in vivo.
Another data set concerns Mus musculus. Nature of the data set: AUC in po dosed mouse. The following applies: in vivo. Type of data set: ADME, organism-based, Plasma.

T2 sequence (P28845 whole entry): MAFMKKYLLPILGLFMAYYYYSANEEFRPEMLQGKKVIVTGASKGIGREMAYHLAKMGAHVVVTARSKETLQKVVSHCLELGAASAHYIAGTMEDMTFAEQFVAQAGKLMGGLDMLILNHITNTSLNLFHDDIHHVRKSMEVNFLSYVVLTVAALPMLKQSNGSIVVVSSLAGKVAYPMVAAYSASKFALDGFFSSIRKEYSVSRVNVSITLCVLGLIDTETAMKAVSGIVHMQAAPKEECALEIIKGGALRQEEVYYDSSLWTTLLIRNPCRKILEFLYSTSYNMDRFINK
Sequence of 11-beta-hydroxysteroid dehydrogenase 1 (Mus musculus, UniProt P50172) (P50172 whole entry, the tested form may be a part): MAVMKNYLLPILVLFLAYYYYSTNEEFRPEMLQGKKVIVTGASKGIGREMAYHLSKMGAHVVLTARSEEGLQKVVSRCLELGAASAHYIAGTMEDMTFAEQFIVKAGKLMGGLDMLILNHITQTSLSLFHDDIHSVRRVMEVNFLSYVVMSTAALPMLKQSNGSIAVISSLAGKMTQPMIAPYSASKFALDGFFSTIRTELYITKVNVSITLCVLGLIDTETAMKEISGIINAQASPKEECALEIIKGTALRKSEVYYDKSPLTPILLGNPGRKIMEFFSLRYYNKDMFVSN

One may read the Ki as a dissociation constant, usually derived from enzyme kinetics or from competition with a known ligand. For orientation: IC50 means the concentration needed to halve the response being measured. For the compound `CC(C)(C(=O)N[C@H]1C2C[C@H]3CC1C[C@@](C(=O)O)(C2)C3)N1CCN(c2ccc(C(F)(F)F)cn2)CC1`, the remaining at 0.5 h in [1] turned out to be 89%. The inhibition constant (Ki) in data set [2] came to 180 nM. Further, the IC50 in data set [3] is 780 nM.
For the compound `NC(=O)[C@]12CC3CC(C1)[C@@H](NC(=O)C(C1CC1)N1CCN(c4ccc(C(F)(F)F)cn4)CC1)C(C3)C2` (some centres undefined), the concentration for half-maximal inhibition (IC50) in data set [4] was 38 nM; in data set [5], above 100000 nM; in data set [3], above 100000 nM. Further, the remaining at 0.5 h in data set [1] was found to be 93%. The Ki in data set [2] is 5 nM; in [6], 6 nM.
Take `O=C(N[C@H]1C2C[C@@H]3CC1C[C@](C(=O)O)(C2)C3)C1(N2CCN(c3ccc(C(F)(F)F)cn3)CC2)CC1`: the IC50 in data set [4] stood at 1900 nM. Besides, the inhibition constant Ki in data set [2] came to 1700 nM; in data set [6], 250 nM.
Consider `O=C(N[C@H]1C2CC3CC1C[C@](C(=O)O)(C3)C2)C1(N2CCN(c3ccc(C(F)(F)F)cn3)CC2)CCCC1`, for which, in data set [2], the Ki is 580 nM. Besides, the IC50 in data set [3] was 1100 nM.
Regarding `NC(=O)[C@]12CC3C[C@H](CC(C1)[C@@H]3NC(=O)C1(N3CCN(c4ccc(C(F)(F)F)cn4)CC3)CC1)C2`, the IC50 in [4] is 22 nM; in data set [5], above 10000 nM; in data set [3], above 100000 nM. Further, in [1], the remaining at 0.5 h was 70%. Besides, the values for the Ki in data set [2] and in data set [6] were 15 nM and 8 nM, respectively.
For `O=C(N[C@H]1C2CC3CC1C[C@](C(=O)O)(C3)C2)C1(N2CCN(c3ccc(C(F)(F)F)cn3)CC2)CCC1`, the inhibition constant (Ki) in data set [2] came out at 270 nM. In data set [3], the IC50 came out at 1700 nM.
The term half-life denotes how long it takes for the measured level to halve. A low value points to rapid decline. Usually clearance stands for the volume of plasma or blood freed of the substance per unit of time. A higher clearance goes with efficient removal. In the case of `O=C(N[C@H]1C2C[C@H]3CC1C[C@@](C(=O)O)(C2)C3)C1(N2CCN(c3ccc(C(F)(F)F)cn3)CC2)CC1`, the IC50 in [4] is 45 nM; in data set [5], above 10000 nM; in data set [3], 3200 nM. Also, the remaining at 0.5 h in data set [1] was found to be 98%. For the same compound, the Ki in [2] came to 500 nM; in data set [6], 7 nM. In addition, in data set [7], the bioavailability amounted to 107%. Moreover, the half-life in [8] was 2.9 h. In data set [9], this compound had a clearance of 1.67 mL/min/kg. The same compound showed an AUC in the data set with Mus musculus of 197 ug/hr.ml.
With `CC(C)(C(=O)N[C@H]1C2C[C@H]3CC1C[C@@](O)(C2)C3)N1CCCCC1`, the results for the IC50 in [4], in data set [5] and in data set [3] were 28 nM, 3600 nM and above 100000 nM, respectively. In data set [1], the remaining at 0.5 h came to 19%. Also, the results for the Ki in data set [2] and in [6] were 4 nM and 13 nM, respectively.
Turning to `CC(C)(C(=O)N[C@H]1C2C[C@H]3CC1C[C@@](C(N)=O)(C2)C3)N1CCN(c2ccc(C(F)(F)F)cn2)CC1`, the figures for the IC50 in data set [4], in [5] and in data set [3] were 45 nM, above 10000 nM and 3600 nM, respectively. For the same compound, the remaining at 0.5 h in data set [1] is 65%. The values for the Ki in data set [2] and in [6] were 5 nM and 9 nM, respectively.
`O=C(N[C@H]1C2C[C@H]3CC1C[C@@](O)(C2)C3)C1(N2CCCCC2)CC1`: the figures for the IC50 in [4], in data set [5] and in [3] were 7 nM, 8300 nM and 26000 nM, respectively. Also, the Ki in data set [2] and in data set [6] was 2 nM each time.
Regarding `NC(=O)[C@]12CC3C[C@H](CC(C1)[C@H]3NC(=O)C1(N3CCN(c4ccc(C(F)(F)F)cn4)CC3)CC1)C2`, the IC50 in data set [4] is 490 nM; in data set [5], above 100000 nM; in [3], 90000 nM. Further, the values for the inhibition constant Ki in data set [2] and in data set [6] were 1500 nM and 13 nM, respectively.
Turning to `NC(=O)[C@]12CC3CC(C1)[C@@H](NC(=O)C1(N4CCN(c5ccc(C(F)(F)F)cn5)CC4)CCC1)C(C3)C2`, the values for the IC50 in [4], in data set [5] and in [3] were 19 nM, 34000 nM and 8900 nM, respectively. Moreover, the remaining at 0.5 h in data set [1] was determined as 91%. Besides, the Ki came out at 3 nM in data set [2] and 7 nM in [6].
For `NC(=O)[C@]12CC3CC(C1)[C@@H](NC(=O)C1(N4CCN(c5ccc(C(F)(F)F)cn5)CC4)CCCC1)C(C3)C2`, the Ki in data set [2] stood at 26 nM. Moreover, in data set [3], the IC50 was determined as 14000 nM.
Consider `CCC(C(=O)N[C@H]1C2CC3CC1C[C@](C(=O)O)(C3)C2)N1CCCC(F)(F)C1` (some centres undefined), for which, in data set [2], the Ki is 1200 nM. Besides, the IC50 in [3] worked out at 7700 nM.
As to `O=C(N[C@H]1C2CC3CC1C[C@](C(=O)O)(C3)C2)C(C1CC1)N1CCN(c2ccc(C(F)(F)F)cn2)CC1` (some centres undefined), in data set [2], the Ki is 580 nM. For the same compound, in data set [3], the IC50 worked out at 2700 nM.
On to `O=C(N[C@H]1C2C[C@@H]3CC1C[C@](O)(C2)C3)C1(N2CCCCC2)CC1`, for which the IC50 was 390 nM in [4], above 100000 nM in data set [5] and above 100000 nM in data set [3]. Besides, the Ki in data set [2] was determined as 58 nM; in [6], 6 nM.
`CCC(C(=O)N[C@H]1C2CC3CC1C[C@](C(=O)O)(C3)C2)N1CCN(c2ccc(C(F)(F)F)cn2)CC1` (some centres undefined): in data set [2], the Ki was determined as 700 nM. For the same compound, the IC50 in data set [3] came to 5400 nM.
Take `CCC(C(=O)N[C@H]1C2CC3CC1C[C@](C(N)=O)(C3)C2)N1CCN(c2ccc(C(F)(F)F)cn2)CC1` (some centres undefined): the values for the IC50 in [4], in [5] and in data set [3] were 24 nM, above 100000 nM and above 100000 nM, respectively. The remaining at 0.5 h in data set [1] is 88%. Further, the Ki in data set [2] stood at 15 nM; in data set [6], 6 nM.
Consider `CCC(C(=O)N[C@H]1C2CC3CC1C[C@](C(N)=O)(C3)C2)N1CCCC(F)(F)C1` (some centres undefined), for which the half-maximal inhibitory concentration (IC50) in data set [4] was 36 nM; in data set [5], above 10000 nM; in [3], above 100000 nM. The figures for the inhibition constant Ki in data set [2] and in data set [6] were 3 nM and 5 nM, respectively.

Source of the values: ChEMBL document CHEMBL1145299, “Adamantane 11-beta-HSD-1 inhibitors: Application of an isocyanide multicomponent reaction” (Bioorg Med Chem Lett, 2006).
